Screen size: about 2,300 compounds; fewer than 10 were called active. Not all results are given here. Values without a mark were called inactive.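 How the source made its calls: active means duplicate-mean ratio percent above the mean of iodide-only control wells, which defines zero, plus 5 of their SD; inactive means the rest.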
target: Chloride channel protein 1 (Rattus norvegicus) (UniProt P35524); experiment: ClC-1 chloride channel inhibition, selectivity assay for TMEM16A inhibitor project, cell-based, voltage-dependent ClC-1 (AID 652236); settings: CHO ClC-1-YFP, iodide influx fluorescence quench; at 10 µM; iodide control reads 0, buffer control 100;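 further: higher percent means stronger block of ClC-1 iodide influx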
Sequence (P35524 whole entry, looked up): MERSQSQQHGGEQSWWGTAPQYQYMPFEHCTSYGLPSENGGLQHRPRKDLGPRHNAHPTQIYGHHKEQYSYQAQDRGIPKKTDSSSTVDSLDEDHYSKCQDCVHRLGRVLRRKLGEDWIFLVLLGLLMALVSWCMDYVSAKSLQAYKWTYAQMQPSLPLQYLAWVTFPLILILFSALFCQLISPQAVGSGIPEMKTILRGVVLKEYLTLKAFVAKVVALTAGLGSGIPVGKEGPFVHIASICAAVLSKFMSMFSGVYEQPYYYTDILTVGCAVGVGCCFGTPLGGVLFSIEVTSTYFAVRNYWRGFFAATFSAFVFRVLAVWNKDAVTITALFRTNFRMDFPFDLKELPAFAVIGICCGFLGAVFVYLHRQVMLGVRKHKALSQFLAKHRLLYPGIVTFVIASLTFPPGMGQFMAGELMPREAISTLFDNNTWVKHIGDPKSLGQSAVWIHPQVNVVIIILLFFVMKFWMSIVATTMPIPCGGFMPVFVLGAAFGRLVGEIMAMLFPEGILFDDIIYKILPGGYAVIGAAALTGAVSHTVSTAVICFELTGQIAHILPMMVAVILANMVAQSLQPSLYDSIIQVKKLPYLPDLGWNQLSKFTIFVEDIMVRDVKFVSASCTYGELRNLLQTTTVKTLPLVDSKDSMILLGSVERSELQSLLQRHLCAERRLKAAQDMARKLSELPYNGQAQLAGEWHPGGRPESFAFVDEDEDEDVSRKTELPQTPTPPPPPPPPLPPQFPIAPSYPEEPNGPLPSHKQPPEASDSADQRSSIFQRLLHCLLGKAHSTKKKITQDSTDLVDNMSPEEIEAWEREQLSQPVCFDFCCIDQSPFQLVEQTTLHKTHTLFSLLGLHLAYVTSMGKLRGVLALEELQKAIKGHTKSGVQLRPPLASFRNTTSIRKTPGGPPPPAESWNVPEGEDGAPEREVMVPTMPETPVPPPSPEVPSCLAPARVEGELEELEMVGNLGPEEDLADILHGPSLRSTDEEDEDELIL
Procedure, shortened: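 System: ClC-1 CHO cells with mutant YFP H148Q/I152L / Buffer or medium: HBSS-HEPES pH 7.4, sodium gluconate substituted for NaCl / Probe or stimulus: iodide trigger solution, 138 mM as 4x stock / Schedule: compound 20 min, RT / Measured by: kinetic YFP fluorescence quenching by iodide, sampled at 1 Hz / Control set: buffer-only controls and iodide controls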

Q: For `S=C(NCC1CCCO1)N1CCN(c2ccc(Cl)c(Cl)c2)CC1` (stereo unspecified), which ratio percent is on record?
A: Its ratio percent is -16.5%.

Q: `COc1ccc(Cl)cc1NC(=O)CCS(=O)(=O)c1cc2c(cc1C)NC(=O)CO2` was tested. Which ratio percent did it give?
A: The ratio percent was -11%.

Q: `CCc1cc2c(N3CCN(c4nnc(CC)s4)CC3)ncnc2s1` was tested. Which ratio percent did it give?
A: Its ratio percent is -5%.

Q: How did the ratio percent turn out when `Cc1cccc(-n2c(SCC(N)=O)nc3c(c2=O)C2(CCCCC2)Cc2ccccc2-3)c1` was run?
A: The ratio percent was -9.5%.

Q: For `Cc1ccc(-c2csc(-c3c[nH]c4ccccc34)n2)cc1`, which ratio percent is on record?
A: Its ratio percent is -9.5%.

Q: With `CCCCCc1ccc(-c2ccc(C(=O)O)cc2)nc1` as the molecule, how does the ratio percent read?
A: The ratio percent was -6%.

Q: `Cn1c(=O)n(C)c2cc(S(=O)(=O)N3CCCc4ccccc43)ccc21` was tested. Which ratio percent did it give?
A: Its ratio percent is -7.5%.

Q: Which ratio percent does the source give for `O=C(Nc1ccccc1)c1ccccc1NC(=O)C(F)(F)F` here?
A: The ratio percent was -15%.

Q: `Cc1ccc(NC(=O)C(C)c2cccc(C(=O)c3ccccc3)c2)cc1` (stereo unspecified) was tested. Which ratio percent did it give?
A: The ratio percent was -13.5%.

Q: How did the ratio percent turn out when `CSc1cccc(NC(=S)N(C(C)C)C(C)c2ccccn2)c1` (stereo unspecified) was run?
A: Its ratio percent is -3%.

Q: `CC(C)(C)C(=O)/C(C#N)=C/c1ccc(O)cc1` was tested. Which ratio percent did it give?
A: The ratio percent was -8%.

Q: For `C=C(C)Cn1c(C)cc(C)c(S(=O)(=O)c2ccccc2C)c1=O`, which ratio percent is on record?
A: The ratio percent was -6%.

Q: `CCCOc1ccc(Cc2c(Cl)nc(SC)nc2NC)cc1` was tested. Which ratio percent did it give?
A: The ratio percent was -27.5%.

Q: For `CC(NC(=O)c1ccco1)C(=O)Nc1nc(-c2ccccn2)cs1` (stereo unspecified), which ratio percent is on record?
A: Its ratio percent is -2.5%.

Q: `Cc1ccc2c(c1)N(CC(=O)N1CCCc3ccccc31)C(=O)C(C)O2` (stereo unspecified) was tested. Which ratio percent did it give?
A: The ratio percent was -3%.

Q: For `Cn1c(CCN2CCCCCC2)nc2cc(NC(=O)Nc3ccccc3)ccc21`, which ratio percent is on record?
A: The ratio percent was -1.5%.

Q: With `Cc1cc(C)cc(NS(=O)(=O)c2ccc(Oc3ncc(C(F)(F)F)cc3Cl)cc2)c1` as the molecule, how does the ratio percent read?
A: Its ratio percent is -9.5%.

Q: For `CN(c1cccc(NC(=O)c2ccc(CN3CCc4ccccc4C3)cc2)c1)S(C)(=O)=O`, which ratio percent is on record?
A: The ratio percent was -8%.

Q: For `COc1ccc(S(=O)(=O)NCCCCOc2ccc(Cl)cc2)cc1`, which ratio percent is on record?
A: The ratio percent was -32.5%.

Q: For `COc1ccc(NC(=O)C2=CC(c3ccc(OC)c(OC)c3)=NS(=O)(=O)N2C)cc1`, which ratio percent is on record?
A: The ratio percent was -3.5%.

Q: Which ratio percent does the source give for `Cc1ccccc1-n1nnnc1SCCCC(=O)c1ccc(F)cc1` here?
A: Its ratio percent is -11%.

Q: For `COc1ccc(-c2nc(CCNC(=O)c3ccc(Br)o3)cs2)cc1`, which ratio percent is on record?
A: Its ratio percent is -12%.

Q: With `O=C(CN1CCN(C(=S)NC2CCCC2)CC1)Nc1ccc(Oc2ccccc2)cc1` as the molecule, how does the ratio percent read?
A: The ratio percent was -15.5%.

Q: Which ratio percent does the source give for `CCOC(=O)C1CCN(c2ncnc3c2oc2ccc(Br)cc23)CC1` here?
A: The ratio percent was -36.5%.

Q: With `Cc1cc(C=O)c(C)n1-c1ccc(NC2CCCCC2)c([N+](=O)[O-])c1` as the molecule, how does the ratio percent read?
A: The ratio percent was -10.5%.

Q: Which ratio percent does the source give for `O=C(O)c1ccc(NC(=O)C2CCCCC2)cc1` here?
A: Its ratio percent is -7%.

Q: `Cc1nc(CNS(=O)(=O)c2ccc(Oc3ccccc3)cc2)cs1` was tested. Which ratio percent did it give?
A: Its ratio percent is -6.5%.

Q: Which ratio percent does the source give for `S=C(NCc1cccs1)Nc1ccc(Cl)cc1` here?
A: Its ratio percent is -12.5%.

Q: With `N#CC1=C(SCc2ccccc2)NC(=O)C(C#N)C12CCCC2` (stereo unspecified) as the molecule, how does the ratio percent read?
A: The ratio percent was -12.5%.

Q: How did the ratio percent turn out when `C=CCSc1nsc(NC(=O)Nc2cccc(C(C)=O)c2)n1` was run?
A: The ratio percent was -15.5%.

Q: Which ratio percent does the source give for `O=C(Nc1nc(-c2ccc3c(c2)OCO3)cs1)c1ccncc1` here?
A: The ratio percent was -13.5%.

Q: Which ratio percent does the source give for `CCC(=O)Nc1ccc2nc(C)n(Cc3ccccc3Cl)c(=O)c2c1` here?
A: The ratio percent was -2%.

Q: Which ratio percent does the source give for `O=C(N/N=C/c1cc(Cl)cc([N+](=O)[O-])c1O)C(O)(c1ccccc1)c1ccccc1` here?
A: The ratio percent was -7%.

Q: For `O=S1(=O)CCN(Cc2ccccc2Cl)CC1`, which ratio percent is on record?
A: The ratio percent was -3.5%.

Q: For `O=C(NC(=S)Nc1ccccc1C(=O)O)c1ccc(-c2ccc(Br)cc2)o1`, which ratio percent is on record?
A: The ratio percent was -15%.

Q: How did the ratio percent turn out when `O=C(COC(=O)CCc1c[nH]c(=O)[nH]1)Nc1ccccc1Cl` was run?
A: The ratio percent was -14%.

Q: With `c1ccc(-c2nnc(SCc3nc4ccccc4[nH]3)o2)cc1` as the molecule, how does the ratio percent read?
A: The ratio percent was -14%.

Q: For `O=C1c2ccccc2C(Nc2ccc3c(c2)OCCO3)N1Cc1ccco1` (stereo unspecified), which ratio percent is on record?
A: Its ratio percent is -13%.

Q: How did the ratio percent turn out when `Cc1ccc(NC(=O)CN(C)CC(=O)Nc2cccc(F)c2)cc1[N+](=O)[O-]` was run?
A: The ratio percent was -20.5%.

Q: How did the ratio percent turn out when `COC(=O)c1ccc(COC(=O)c2c(C)nn(Cc3ccccc3Cl)c2Cl)o1` was run?
A: The ratio percent was -2%.

Q: Which ratio percent does the source give for `CCn1nccc1C(=O)Nc1ccc(S(=O)(=O)NC23CC4CC(CC(C4)C2)C3)cc1` here?
A: The ratio percent was -8.5%.

Q: For `COc1ccc2[nH]cc(/C=C(/C#N)S(=O)(=O)c3ccccc3)c2c1`, which ratio percent is on record?
A: The ratio percent was -11.5%.

Q: Which ratio percent does the source give for `CC1=NN(c2cccc(Cl)c2)C(=O)C12CC(C)=C(C)CS2` (stereo unspecified) here?
A: Its ratio percent is -13.5%.

Q: `O=C(CSCc1ccc(Cl)cc1)N1CCN(Cc2ccc3c(c2)OCO3)CC1` was tested. Which ratio percent did it give?
A: Its ratio percent is 2.5%.

Q: How did the ratio percent turn out when `COc1ccc(CCC(=O)c2ccc(OC)cc2)cc1` was run?
A: The ratio percent was -4%.

Q: `Fc1ccc2[nH]c3c(N4CCSCC4)ncnc3c2c1` was tested. Which ratio percent did it give?
A: Its ratio percent is -36.5%.

Q: `O=C(CNCCC1=CCCCC1)Nc1ccccc1N1CCCCCC1` was tested. Which ratio percent did it give?
A: Its ratio percent is -9%.

Q: How did the ratio percent turn out when `CN(C)c1cc[n+](Cc2ccccc2)cc1` was run?
A: The ratio percent was -5%.

Q: For `Cc1ccc(-n2[nH]c(C)c(/C=N/N3C(=O)c4cccc5cccc(c45)C3=O)c2=O)cc1`, which ratio percent is on record?
A: The ratio percent was -16%.

Q: Which ratio percent does the source give for `Cc1nc(SCC(=O)N2CCc3ccccc3C2)c2c(C)c(C)sc2n1` here?
A: The ratio percent was -16%.

Q: For `O=C(NCCc1ccc2c(c1)OCCO2)c1cc2ccccc2o1`, which ratio percent is on record?
A: The ratio percent was -21%.

Q: With `Cc1ccc(F)cc1NC(=O)Cc1nn(C)c(=O)c2ccccc12` as the molecule, how does the ratio percent read?
A: The ratio percent was -14%.

Q: `Cc1ccc(N)cc1-n1c(C)ccc1C` was tested. Which ratio percent did it give?
A: The ratio percent was -8%.

Q: `CCOC(=O)C(Sc1ncc(C#N)c(N)n1)C(C)C` (stereo unspecified) was tested. Which ratio percent did it give?
A: The ratio percent was -18%.

Q: Which ratio percent does the source give for `Fc1ccc(CSc2nnc(-c3cc4c(s3)-c3ccccc3CC4)o2)cc1` here?
A: Its ratio percent is -3%.

Q: Which ratio percent does the source give for `N#Cc1nc(COc2ccc(-c3ccccc3)cc2)oc1NCc1cccnc1` here?
A: The ratio percent was -19%.

Q: For `Cc1nc2c(C(=O)NCc3ccc4c(c3)OCO4)c[nH]n2c(=O)c1Cc1ccccc1F`, which ratio percent is on record?
A: The ratio percent was -1.5%.

Q: For `COc1cc(CC(=O)Nc2nc(-c3ccc(F)c(F)c3)cs2)cc(OC)c1OC`, which ratio percent is on record?
A: Its ratio percent is -7%.

Q: For `CN(Cc1cccnc1)C(=O)c1cc(COc2ccc3ncccc3c2)on1`, which ratio percent is on record?
A: Its ratio percent is -24%.

Q: Which ratio percent does the source give for `Cc1ccc(-c2noc(CSc3nnnn3-c3ccccc3)n2)cc1` here?
A: The ratio percent was -1.5%.

Q: Which ratio percent does the source give for `S=C(NCc1ccc(Cl)cc1)NC12CC3CC(CC(C3)C1)C2` here?
A: Its ratio percent is -20.5%.

Reference: PubChem BioAssay AID652236 (Johns Hopkins Ion Channel Center, 2013)
